In data set [1] the test system is Mus musculus. Kind of data set: Anticonvulsant activity in mice using sc Met seizure test;Activity determined at the time of peak effect (1hr) and value ranges from (26-62). The class given is functional. Put shortly: (§1)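 Subcutaneous pentylenetetrazol at the CD99 convulsant dose was given to mice pretreated at 30–600 mg/kg, four per dose, with tests at 30 min and 4 h. Protection is the absence of even a threshold seizure (one clonic spasm episode of 5 s). ED50 is estimated graphically or determined at the time of peak effect; 95% limits are by Litchfield-Wilcoxon.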

The subject of data set [2] is Mus musculus. Kind of data set: Anticonvulsant activity in mice using MES seizure test;Compound is neurotoxic at 300 mg/kg dose. Type of data set: functional, organism-based. Details: dose 300 mg/kg.
A short description of data set [3]: Anticonvulsant activity expressed as toxic dose in rotarod test (0.5 hr) in mice;Activity determined at the time of peak effect (0.5 hr) and value ranges from (126-147). The following applies: mouse, in vivo. The class given is ADME, organism-based. Put shortly: (§2)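 Acute neurotoxicity in mice by rotorod test after injection at 30, 100, 300 and 600 mg/kg, read at 30 min and 4 h, four animals per dose. TD50 is the median neurotoxic dose, estimated graphically; where confidence limits are given they are 95% limits by the Litchfield-Wilcoxon method from additional ADD testing.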
In general terms: In the rotarod test animals must keep their balance on a rotating rod.

The subject of data set [4] is Mus musculus. Put plainly: Anticonvulsant activity in mice using sc Met seizure test;Activity determined at 4h. Type of data set: functional. Put shortly: as §1
For data set [5], the system named is Mus musculus. Kind of data set: Anticonvulsant activity in mice using MES seizure test;Compound is neurotoxic at 100 mg/kg. Type of data set: functional, organism-based. Details: dose 100 mg/kg.
Data set [6] can be described thus: Anticonvulsant activity expressed as toxic dose in rotarod test (0.5 hr) in mice;Activity determined at time of peak effect (0.5 hr). The class given is ADME, organism-based. The following applies: mouse, in vivo. Put shortly:
as §2

Data set [7] has as its system Mus musculus. Kind of data set: Anticonvulsant activity in mice using sc Met seizure test;Compound is neurotoxic at 5 mg/kg. Type of data set: functional, organism-based. More on the design: dose 5 mg/kg.
Data set [8] concerns Mus musculus. Kind of data set: Anticonvulsant activity in mice using MES seizure test;Compound is neurotoxic at 30 mg/kg dose. The class given is functional, organism-based. Details: dose 30 mg/kg.
Data set [9] has as its system Mus musculus. Kind of data set: Anticonvulsant activity in mice using sc Met seizure test;NA means inactive. The class given is functional, organism-based. Put shortly:
(§3)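 Mice were dosed at 30, 100, 300 and 600 mg/kg, four per dose, and tested at 30 min and 4 h. Pentylenetetrazol was then given subcutaneously at its CD99. Protection means absence of even a threshold seizure (one clonic spasm of 5 s). ED50 was estimated graphically, some at peak-effect time or 4 h. Litchfield-Wilcoxon 95% limits apply where confirmed.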

The species named for data set [10] is Mus musculus. Put plainly: Anticonvulsant activity in mice using MES seizure test;NA means inactive. Type of data set: functional, organism-based. Put shortly:
(§4)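 Mice were injected at 30, 100, 300 and 600 mg/kg, four per dose, and tested at 30 min and 4 h. Protection means abolition of the hindlimb tonic extensor component of the maximal electroshock seizure (60 Hz alternating current, 50 mA, 0.2 s, corneal electrodes). ED50 was estimated graphically. Confirmed values carry Litchfield-Wilcoxon 95% confidence limits.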

Data set [11] can be described thus: Anticonvulsant activity expressed as toxic dose in rotarod test (0.5 hr) in mice. To be noted: mouse, in vivo. The class given is toxicity, organism-based. The method in brief: as §2
Data set [12] has as its system Mus musculus. Put plainly: Anticonvulsant activity in mice using sc Met seizure test. The class given is functional. The method in brief: as §3
The species named for data set [13] is Mus musculus. Put plainly: Anticonvulsant activity expressed as toxic dose in rotarod test (0.5 hr) in mice;NA means inactive. The class given is ADME, organism-based. To be noted: in vivo. The method in brief:
(§5)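 Mice, rotorod test of acute neurotoxicity at 0.5 h. Doses 30, 100, 300 and 600 mg/kg, four animals per dose, with positives assessed by four more observations. Median neurotoxic dose (TD50) was estimated graphically from combined ADD and in-house screening. Where confirmed by further ADD testing, 95% confidence limits were calculated by Litchfield-Wilcoxon.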

Data set [14] is filed under the species Mus musculus. Put plainly: Anticonvulsant activity in mice using MES seizure test;Activity determined at time of peak effect (0.5 hr) and value ranges from (48-56). Type of data set: functional. Put shortly: as §4
The nature of data set [15]: Anticonvulsant activity expressed as toxic dose in rotarod test (0.5 hr) in mice;Activity determined at time of peak effect (0.5 hr) and value ranges from(47-65). The class given is ADME, organism-based. The following applies: mouse, in vivo. Put shortly: as §5
Data set [16] relates to Mus musculus. Put plainly: Anticonvulsant activity expressed as toxic dose in rotarod test (0.5 hr) in mice;4 out of 4 mice died at 600 mg/kg; wild running and tonic extension convulsion at 300 mg/kg;NA means inactive. The class given is ADME, organism-based. To be noted: in vivo. The method in brief:
as §5

In data set [17] the test system is Mus musculus. Kind of data set: Anticonvulsant activity in mice using sc Met seizure test;Activity determined at time of peak effect (0.5 hr) and value ranges from(12-20). Type of data set: functional. Put shortly: as §1
The species entered for data set [18] is Mus musculus. Put plainly: Anticonvulsant activity in mice using MES seizure test;Activity determined at time of peak effect (0.5 hr) and value ranges from(48-55). Type of data set: functional.
Data set [19] in a line: Anticonvulsant activity expressed as toxic dose in rotarod test (0.5 hr) in mice;Value ranges from(36-43). The class given is ADME, organism-based. The following applies: mouse, in vivo. The method in brief: as §2
The species named for data set [20] is Mus musculus. Put plainly: Anticonvulsant activity in mice using MES seizure test; determined at time of peak effect (0.5 hr). Type of data set: functional. The method in brief:
as §4

In data set [21] the test system is Mus musculus. Put plainly: Anticonvulsant activity in mice using sc Met seizure test;Activity is determined at 4h. Type of data set: functional. Put shortly:
as §1

Data set [22] is filed under the species Mus musculus. Put plainly: Anticonvulsant activity in mice using MES seizure test. Type of data set: functional. Put shortly: as §4

Calls of active or inactive are those of the source.

In general, ED50 refers to the dose that gives a 50% effect, or the effect in half of the subjects. The term TD50 denotes the 50% point of the dose-response relation for the toxic effect studied. Read a high TD50 as lower toxicity.

As to `Cc1ccccc1-n1c(C)nc2ncccc2c1=O`, the 50% effect level with Mus musculus [1] (ED50) was put at a dose of 40 mg/kg. For the same compound, the ED50 result with Mus musculus [2] is “inactive”. In data set [3], the TD50 at 0.5 h was found to be 137 mg/kg.
Compound `Cc1nc2cccnc2c(=O)n1-c1ccccc1C(F)(F)F` gave an ED50 in the data set on Mus musculus [4] of 100 mg/kg. The ED50 entry in the data set with Mus musculus [5] is “inactive”. This compound also showed a TD50 at 0.5 h in data set [6] of 100 mg/kg.
Take `Cc1nc2cccnc2c(=O)n1-c1ccc(Cl)cc1Cl`: the ED50 entry with Mus musculus [7] and with Mus musculus [8] was “inactive” throughout.
In the case of `Cc1nc2cccnc2c(=O)n1-c1cccc(C(F)(F)F)c1`, the ED50 result in the data set with Mus musculus [9] and in the data set filed under Mus musculus [10] was “inactive” in each case. Also, the TD50 at 0.5 h in data set [11] was 50 mg/kg.
`COC(=O)c1c(C)c(C)cc2c(=O)n(-c3ccccc3C)c(C)nc12` yielded a median effective dose (ED50) in the data set with Mus musculus [12] of 600 mg/kg. The ED50 entry in the data set filed under Mus musculus [10] was “inactive”. In addition, in the data set listed under Mus musculus [13], the TD50 result was “Not Active”.
As to `Cc1ccccc1-n1c(C)nc2ccccc2c1=O` [METHAQUALONE], the 50% effect level in the data set listed under Mus musculus [14] (ED50) was put at a dose of 52 mg/kg. This compound also had a TD50 at 0.5 h in data set [15] of 55 mg/kg.
Regarding `Cc1cc2c(=O)n(-c3ccccn3)c(C)nc2c(C(=O)O)c1C`, the ED50 result in the data set on Mus musculus [9] and in the data set filed under Mus musculus [10] was “inactive” each time. Further, the TD50 result in the data set on Mus musculus [16] was “Not Active”.
Turning to `Cc1ccccc1-n1c(C)nc2cccnc2c1=O`, the 50% effective dose (ED50) amounted to 16.5 mg/kg with Mus musculus [17] and 52 mg/kg in the data set filed under Mus musculus [18]. For the same compound, in [19], the TD50 at 0.5 h turned out to be 40 mg/kg.
Regarding `Cc1cc2c(=O)n(-c3ccc(F)cc3)c(C)nc2c(C(=O)O)c1C`, the ED50 with Mus musculus [12] came out at 440 mg/kg. The ED50 result in the data set listed under Mus musculus [10] is “inactive”. Further, in the data set filed under Mus musculus [13], the TD50 result is listed as “Not Active”.
In the data set listed under Mus musculus [20], `COC(=O)c1c(C)c(C)cc2c(=O)n(-c3ccccn3)c(C)nc12` returned a 50% effective dose (ED50) of 52 mg/kg. Also, the ED50 result with Mus musculus [9] was “inactive”. Also, the TD50 entry in the data set filed under Mus musculus [13] is “Not Active”.
`Cc1nc2cccnc2c(=O)n1-c1ccc(C(F)(F)F)cc1` returned a median effective dose (ED50) in the data set on Mus musculus [21] of 90 mg/kg. Further, the ED50 result in the data set with Mus musculus [2] was “inactive”. For the same compound, the TD50 at 0.5 h in data set [11] was 170 mg/kg.
Take `COC(=O)c1c(C)c(C)cc2c(=O)n(-c3cccc(F)c3)c(C)nc12`: in the data set on Mus musculus [12], the 50% effective dose (ED50) is 430 mg/kg. Also, in the data set filed under Mus musculus [10], the ED50 result was “inactive”. In addition, the TD50 at 0.5 h in data set [11] amounted to 540 mg/kg.
For `COC(=O)c1c(C)c(C)cc2c(=O)n(-c3ccccc3F)c(C)nc12`, the ED50 result with Mus musculus [9] and in the data set listed under Mus musculus [10] was “inactive” each time. Also, the TD50 at 0.5 h in [11] was 280 mg/kg.
For `COC(=O)c1c(C)c(C)cc2c(=O)n(-c3ccc(F)cc3)c(C)nc12`, the ED50 with Mus musculus [12] was determined as 440 mg/kg; in the data set listed under Mus musculus [22], 600 mg/kg. Also, in the data set listed under Mus musculus [13], the TD50 result is given as “Not Active”.

The record behind these values is ChEMBL document CHEMBL1122451, “Synthesis of 3,4-dihydro-4-oxoquinazoline derivatives as potential anticonvulsants” (J Med Chem, 1983).
